# A selection: hits, their analogues and other compounds. The true share with any hit is near 29%.
# tolC growth inh: growth inhibitors of E. coli BW25113 tolC mutant. OD615. growth inhibition, % at 10 µM (by protocol). 65,000 compounds, 2.2% hits. AID 573;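 active = growth inhibition at or above a cutoff equal to the mean over every tested compound plus 3 SD, cut at about 60% in these data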;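 note: growth measured after 20 h incubation at 37 °C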
#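 System: E. coli ΔtolC::kan strain BW25113; Buffer or medium: LB broth supplemented with 50 µg/mL kanamycin; Compound: 10 µM final, single dose; Incubation: bacterial growth with compound for 20 h at 37 °C; Signal: A615 absorbance measurement; Evaluation: growth inhibition in percent.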
# CYP2C19 activ: activators of human cytochrome P450 2C19; recombinant CYP2C19, luciferin-H EGE luminescence; stronger effect = higher value; 0 = fully inhibited enzyme, 1 = untreated enzyme; activation factor at 5 µM; P33261; 96,000 tested, under 10 active;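 active = activation factor of at least 2 at 5 µM in the primary screen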;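 note: 0 = wells with 2.5 mM tranylcypromine and 1 = vehicle-only wells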
# CYP2C19 inh: human CYP2C19 inhibition | P33261 | CYP2C19 Supersomes, luciferin-H EGE luminescence, 30 min | inhibition, % at 5 µM | 96,000 compounds, 21% hits | AID 778;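 active = CYP2C19 inhibition above a set limit at 5 µM in the primary screen, cut at about 50% in these data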;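 note: plate controls were negative control wells for no effect and 2.5 mM tranylcypromine positive control for full effect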
# CYP2C9 inh: human CYP2C9 inhibition; CYP2C9 Supersomes, luciferin-H conversion, luminescence; inhibition, % at 5 µM; 96,000 compounds, 20% hits; AID 777;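 active = blocking of liver enzyme CYP2C9 beyond about 50% at 5 µM, limit read from the data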
# Target sequence (P11712 whole entry, looked up): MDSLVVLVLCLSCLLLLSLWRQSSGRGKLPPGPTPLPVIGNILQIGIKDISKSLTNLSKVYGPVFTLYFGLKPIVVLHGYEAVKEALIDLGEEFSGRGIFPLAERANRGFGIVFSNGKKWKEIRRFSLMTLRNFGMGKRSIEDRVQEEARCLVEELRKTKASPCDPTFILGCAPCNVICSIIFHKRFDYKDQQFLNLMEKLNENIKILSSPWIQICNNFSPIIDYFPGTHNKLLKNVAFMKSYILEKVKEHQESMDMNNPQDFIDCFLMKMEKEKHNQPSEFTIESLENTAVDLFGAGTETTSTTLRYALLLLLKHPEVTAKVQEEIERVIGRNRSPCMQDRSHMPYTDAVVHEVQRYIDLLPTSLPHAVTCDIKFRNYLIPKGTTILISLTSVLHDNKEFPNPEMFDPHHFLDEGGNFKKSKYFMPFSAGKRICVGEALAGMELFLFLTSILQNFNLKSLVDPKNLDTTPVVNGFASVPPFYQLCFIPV
# E coli WT exp: E. coli BW25113 growth inhibition, expanded screen; OD600 absorbance; growth inhibition, % at 100 µM; 98,000 compounds, 0.15% hits;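 active = growth inhibition above about 50% at one test dose, limit read from the data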;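 note: growth measured after 20 h incubation at 37 °C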
# CYP2C9 act: increases human cytochrome P450 2C9 activity. P11712. activation factor at 5 µM. recombinant CYP2C9, luciferin-H conversion, luminescence; stronger effect = higher value; factor 1 = untreated enzyme, 0 = blocked. 96,000 compounds, 1.4% hits;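 active = activation factor of 2 or more for CYP2C9 at a 5 µM dose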;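 note: 0 = sulfaphenazole-blocked wells and 1 = vehicle-only wells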
# Numbers without * were called inactive; x = not tested or not shown.
SMILES,tolC growth inh,CYP2C19 activ,CYP2C19 inh,CYP2C9 inh,E coli WT exp,CYP2C9 act
CCN(CC)S(=O)(=O)c1ccc2c(c1)c(=O)c(C(=O)N1CCN(c3ccccc3)CC1)cn2C,12,x,x,x,x,x
O=C(NCc1ccc(N2CCCC2=O)cc1)NC1CCCCC1,-4,1.1,-6,-3,-4,1
CCCC(C)C(=O)Nc1nnc(C)s1 (stereo not drawn),-19,1,-1,-18,9,1.2
Cc1cc(-c2nc3ncccc3o2)ccc1NC(=O)CC(C)C,-7,0.9,7,25,-1,0.7
O=S(=O)(/N=S1/CC=CCN1S(=O)(=O)c1ccccc1)c1ccccc1 (stereo not drawn),-22,1,2,55*,-1,0.4
O=C(Nc1ccccc1N1CCN(C(=O)c2ccccc2)CC1)c1cc2ccccc2o1,-8,0,97*,96*,-1,0
COc1ccc(NC(C)=O)cc1NC(C)C(=O)Nc1ccc(F)cc1 (stereo not drawn),x,0.5,49,55*,4,0.5
COCCn1nnnc1C(C(C)C)N(Cc1cccnc1)Cc1ccccc1Cl (stereo not drawn),14,0,95*,43,-4,0.6
O=C(CN1CCN(S(=O)(=O)c2ccc(Cl)cc2)CC1)Nc1ccc(F)cc1F,11,0.7,27,24,-8,0.8
O=C(CN1CCOCC1)Nc1ccc(Br)cn1,-4,0.9,8,-9,2,1.1
O=S(=O)(c1ccccc1)c1cnc(-c2cccnc2)nc1-c1ccccc1,x,0.9,8,13,1,0.9
Cc1cc2oc(=O)cc(CSc3nc(N)cc(N)n3)c2cc1C(C)C,x,1,0,77*,3,0.2
COc1ccc(S(=O)(=O)Nc2ccc3c(c2)COC3=O)cc1OC,-30,0.2,84*,39,4,0.6
CC1CC(C)CN(CCC(=O)Nc2cccc(Cl)c2)C1 (stereo not drawn),-1,0.3,69*,18,5,0.8
O=C(c1sc2ccccc2c1Cl)N(Cc1ccccc1Cl)C1CCS(=O)(=O)C1 (stereo not drawn),x,0.7,30,85*,-10,0.2
CCc1ccc(C2C(C#N)=C(N)SC(N)=C2C#N)s1,6,0.5,49,76*,3,0.2
C=CCn1c(Cc2ccc(OC)cc2)nnc1SCc1nc2ccccc2c(=O)[nH]1,-9,0.8,16,13,7,0.9
CC1CC(C)CN(c2nc3c(c(=O)[nH]c(=O)n3C)n2CCSc2nc3ccccc3o2)C1 (stereo not drawn),3,x,x,x,x,x
COc1ccc(OC)c(S(=O)(=O)N2CCC(C(=O)NCCC3=CCCCC3)CC2)c1,13,x,x,x,-5,x
Oc1ccc(N=Nc2n[nH]c(-c3ccc(Cl)cc3)n2)cc1,x,0.8,20,-104,7,2*
CSc1nc(N2CCOCC2)c2ccccc2n1,6,1,0,3,-3,1
CC(C)CN(CC(C)C)S(=O)(=O)N1CCC(C(=O)NCCc2ccc(Cl)cc2)CC1,x,0.5,54*,54*,-7,0.5
CC1CCCC(NC(=O)COC(=O)c2ccc(S(=O)(=O)N3CCOCC3)cc2)C1C (stereo not drawn),-12,0.9,9,23,-5,0.8
O=C1c2ccccc2C(=O)N1CCCCSc1nc2ccccc2o1,x,0.2,81*,66*,-17,0.3
CCN(CC)S(=O)(=O)c1ccc(NC(=O)CSc2nnc(-c3cccc(OC)c3)n2C)cc1,x,0.8,23,52*,-6,0.5
SMILES,tolC growth inh,CYP2C19 activ,CYP2C19 inh,CYP2C9 inh,E coli WT exp,CYP2C9 act
Cn1c(C(=O)N2CCCC(C(=O)O)C2)cc2sccc21 (stereo not drawn),-21,1,1,4,-7,1
COc1ccc(NC(=O)C=C(C)C)cc1Cl,3,0.4,58*,14,6,0.9
O=C(NCc1ccccn1)c1ccc(COc2ccc(Cl)cc2)o1,36,0.9,8,5,10,0.9
Cc1ccc(N=C2NC(=O)C(CC(=O)O)S2)cc1 (stereo not drawn),x,1.2,-16,-8,2,1.1
CCCCC(c1nnnn1CCOC)N1CCN(C(=O)c2ccco2)CC1 (stereo not drawn),-10,0.2,80*,55*,-2,0.4
O=C(O)C1Cc2ccccc2CN1S(=O)(=O)c1ccc2ccccc2c1 (stereo not drawn),x,1,4,8,12,0.9
CCN(CC)c1ccc(C(=O)n2cnc3ccccc32)cc1,78*,0.2,85*,75*,-6,0.3
CCOC(=O)Cc1csc(NC(=O)C(C)(C)CC)n1,x,0.9,14,43,2,0.6
O=C(c1cccc(F)c1)N1CCN(S(=O)(=O)c2ccccc2)CC1,-8,0.2,76*,-1,-4,1

# Source: PubChem BioAssay
